The values that follow come from ChEMBL document CHEMBL3588805, “Characterization and Biological Activities of Ocellatin Peptides from the Skin Secretion of the Frog Leptodactylus pustulatus” (J Nat Prod, 2015).

Data set [1] concerns Escherichia coli. Put plainly: Induction of morphological changes in Escherichia coli ATCC 25922 assessed as cell structural perturbation at 190 uM incubated for 24 hrs by atomic force microscopy. In kind it is functional, organism-based.
In data set [2] the test system is Escherichia coli. Put plainly: Induction of morphological changes in Escherichia coli ATCC 25922 assessed as cell cytoplasmic content release at 190 uM incubated for 24 hrs by atomic force microscopy. The format is functional, organism-based.
For data set [3], the system named is Escherichia coli. The data set is described as follows: Induction of morphological changes in Escherichia coli ATCC 25922 assessed as cell shape changes release at 190 uM incubated for 24 hrs by atomic force microscopy. The format is functional, organism-based.
Data set [4] is described as follows: Cytotoxicity against mouse NIH/3T3 cells at antibacterial MIC (Escherichia coli ATCC 25922) assessed as reduction in cell index incubated for 60 hrs. The conditions noted are these: nih3t3, 60 h. In kind it is cell-based.
The test system of data set [5] is Escherichia coli. Put plainly: Antibacterial activity against Escherichia coli ATCC 25922 assessed as inhibition of visible bacterial growth incubated at 37 degC for 24 hrs by CLSI protocol based method. In kind it is functional. The conditions noted are these: ATCC 25922, 24 h. A digest of the protocol:
(§1)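 Broth microdilution per CLSI 2012. Strains grown at 37 °C in Mueller-Hinton broth to log phase (1 × 10^8 CFU/mL). Peptide 2-fold serial dilutions, 6.25–800 μg/mL, in Mueller-Hinton broth; final inoculum 5 × 10^5 CFU/mL per well. Aerobic incubation 24 h at 37 °C. MIC is the lowest concentration with no visible growth (A600 < 0.05). Meropenem control for Gram-negatives, oxacillin for S. aureus. Triplicate, two independent experiments.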

The next data set concerns Staphylococcus aureus. The data set is described as follows: Antibacterial activity against Staphylococcus aureus […] assessed as inhibition of visible bacterial growth incubated at 37 degC for 24 hrs by CLSI protocol based method. The format is functional. The method in brief: as §1
For the next data set, the system named is Klebsiella pneumoniae. Put plainly: Antibacterial activity against Klebsiella pneumoniae ATCC 700603 assessed as inhibition of visible bacterial growth incubated at 37 degC for 24 hrs by CLSI protocol based method. The format is functional. The following applies: ATCC 700603, 24 h. A digest of the protocol: as §1
The next data set has as its system Salmonella enterica. The data set is described as follows: Antibacterial activity against Salmonella choleraesuis ATCC 14028 assessed as inhibition of visible bacterial growth incubated at 37 degC for 24 hrs by CLSI protocol based method. The format is functional. The following applies: ATCC 14028, 24 h. The method in brief:
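Strain grown at 37 °C in Mueller-Hinton broth to log phase (1 × 10^8 CFU/mL). Broth microdilution per CLSI (2012) with 2-fold peptide dilutions in Mueller-Hinton broth, 6.25–800 μg/mL, final inoculum 5 × 10^5 CFU/mL. Incubated 24 h, 37 °C, aerobic. MIC is the lowest concentration giving absorbance below 0.05 at 600 nm. Meropenem control. Triplicate, two independent experiments.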

Data set [6] in a line: Toxicity in human RBC assessed as induction of hemolysis at antibacterial MIC (Escherichia coli ATCC 25922) incubated for 1 hr at 37 degC. The conditions noted are these: human red blood cells (RBC), read-out: Activity. In kind it is cell-based, Erythrocyte. The method in brief:
(§2)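 Human RBCs collected in EDTA (1.8 mg/mL), washed three times, resuspended in 0.85% saline, mixed with an equal volume of peptide solution (100–800 μg/mL). 1 h at 37 °C, centrifuged at 10000g for 1 min, supernatant absorbance read at 550 nm. Saline and 0.1% (v/v) Triton X as 0 and 100% controls. % hemolysis = (A peptide − A saline)/(A Triton − A saline) × 100.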

Data set [7] in a line: Toxicity in human RBC assessed as induction of hemolysis at 800 ug/mL incubated for 1 hr at 37 degC. In kind it is cell-based, Erythrocyte. The following applies: human red blood cells (RBC), read-out: Activity. A digest of the protocol: as §2
Data set [8] relates to Escherichia coli. The data set is described as follows: Induction of cell envelope morphological changes in Escherichia coli ATCC 25922 at 190 uM incubated for 24 hrs by atomic force microscopy. In kind it is functional, organism-based.
For data set [9], the system named is Escherichia coli. The data set is described as follows: Induction of morphological changes in Escherichia coli ATCC 25922 assessed as reduction in number of pili at 190 uM incubated for 24 hrs by atomic force microscopy. In kind it is functional, organism-based.

The structures appear in SMILES notation. In brackets after ≈: the same amount, converted by molar mass. Activity calls are given as the source filed them. The calls are words filed in the database; no cut-off is given here. Where a SMILES comes first, the peptide text is derived from it.

For orientation: MIC means the lowest concentration that inhibits growth of the organism. As to `CC[C@H](C)[C@H](NC(=O)[C@H](CCCCN)NC(=O)CNC(=O)[C@H](CCSC)NC(=O)[C@H](C)NC(=O)[C@H](Cc1cnc[nH]1)NC(=O)[C@H](C)NC(=O)[C@@H](NC(=O)[C@H](CC(C)C)NC(=O)[C@H](CCC(N)=O)NC(=O)[C@H](CCCCN)NC(=O)CNC(=O)[C@H](C)NC(=O)CNC(=O)[C@H](CCCCN)NC(=O)[C@@H](NC(=O)[C@@H](NC(=O)[C@H](CC(=O)O)NC(=O)[C@H](Cc1ccccc1)NC(=O)[C@@H](NC(=O)CN)C(C)C)[C@@H](C)CC)[C@@H](C)CC)[C@@H](C)CC)C(=O)N[C@@H](C)C(=O)N[C@@H](CCC(=O)O)C(=O)N[C@@H](CCCCN)C(=O)N[C@H](C(=O)NCC(=O)N[C@@H](CC(C)C)C(=O)N[C@@H](CC(N)=O)C(=O)N[C@@H](CCCCN)C(=O)N[C@@H](CC(=O)O)C(=O)NCC(=O)N[C@@H](CC(N)=O)C(=O)O)C(C)C` (H-GVFDIIKGAGKQLIAHAMGKIAEKVGLNKDGN-OH), the outcome in the data set with Escherichia coli [1], with Escherichia coli [2], in the data set with Escherichia coli [3], in the data set with Escherichia coli [8] and in the data set on Escherichia coli [9] was Active. The Activity entry in data set [4] is “Non-toxic”. Also, the MIC is 60 µM (≈ 198 µg/mL) in the data set on Escherichia coli [5], 240 µM (≈ 791 µg/mL) in the data set on Staphylococcus aureus, greater than 240 µM in the data set on Klebsiella pneumoniae and 240 µM (≈ 791 µg/mL) in the data set on Salmonella enterica. The hemolysis at 1 h in [6] was 0.06%. Moreover, in data set [7], the hemolysis at 1 h, 800 ug/mL was found to be 13.7%.
